High-throughput results deposited in PubChem BioAssay by The Scripps Research Institute Molecular Screening Center.
Rows were chosen to be rich in hits. Some 4.3% of all compounds tested hit in one or more screens of this group.
TAAR1 agonist: human TAAR1 agonism | CHO RD-HGA16 TAAR1, Fluo-8 calcium fluorescence; vehicle wells 0%, saturating PEA agonist 100% | activation, % at 3 µM | 0.99% of 360,000 active | AID 624467;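 active means activation above the mean activation of all test compounds in the run plus 3 SD, cut at about 38% in these data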
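Assay system – CHO-derived RD-HGA16 cells with stable Gα16 and human TAAR1 · Compound dosing – one-point dosing at 3 µM (nominal) · Incubation – 17-24 h seeding, 75 min 37 °C dye, 30 min RT · Measured by – kinetic Fluo-8 calcium fluorescence · Control set – DMSO vehicle as 0%, PEA at EC100 as 100% · Repeats – single well for each compound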
TAAR1 antag: human TAAR1 antagonism | 1.5% of 360,000 active | Q96RJ0 | AID 624466 | CHO RD-HGA16 TAAR1, Fluo-8 calcium fluorescence, antagonist | inhibition, % at 3 µM;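 active means inhibition above a per-plate cutoff, the mean inhibition of test compounds on that plate plus 3 SD, cut at about 49% in these data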;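 further: 0% = DMSO plus EC80 beta-PEA response and 100% = DMSO alone without agonist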
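Material: CHO RD-HGA16 cells bearing hTAAR1; compound dosing: one-point dosing, 3 µM nominal final; schedule: dye loading 75 min at 37 °C, then 30 min room temperature; measured by: calcium fluorescence with Fluo-8; control set: vehicle and agonist controls; replication: n of 1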
OX1R antag-1: human HCRTR1 antagonism | O43613 | CHO/OX1R cells, Fluo-8 calcium fluorescence, orexin A | inhibition, % at 5 µM | 0.43% of 330,000 active;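 active means inhibition above its plate's threshold, mean inhibition of all tested compounds on the plate plus 3 SD, cut at about 37% in these data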;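 further: 0% = orexin A challenge wells and 100% = SB-334867-A antagonist wells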
GalR3 antagonist: antagonists of human GalR3. O60755. HEK293 GalR3-CNG cAMP membrane potential fluorescence; galR3 body fused to GalR1 C-terminus. inhibition, % at 3 µM. 0.44% of 360,000 active;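 active means inhibition above the screen-wide average plus 3 SD, cut at about 13% in these data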;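 further: forskolin and galanin both at EC90 stimulate the cells; cAMP rise reported by CNG channel membrane potential dye signal; 0% = forskolin plus galanin with DMSO and 100% = forskolin alone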
Target sequence (O60755 1-299 limits assumed): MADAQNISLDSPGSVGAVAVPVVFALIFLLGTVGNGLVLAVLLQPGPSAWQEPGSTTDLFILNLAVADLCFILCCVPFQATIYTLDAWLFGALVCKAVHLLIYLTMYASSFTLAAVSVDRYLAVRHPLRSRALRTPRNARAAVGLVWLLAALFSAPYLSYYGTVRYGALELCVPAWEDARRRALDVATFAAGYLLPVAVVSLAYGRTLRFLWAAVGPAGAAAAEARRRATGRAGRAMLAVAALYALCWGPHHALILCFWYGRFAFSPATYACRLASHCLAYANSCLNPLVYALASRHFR
OX1R antag-2: blocks the human orexin 1 receptor; inhibition, % at 6.6 µM; OX1R-expressing cells, FRET antagonist read-out; 1.8% of 330,000 active; in the data active means inhibition mostly above about 38%, no sharp cut-off; inactive means mostly below about 40%;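 further: 0% = agonist challenge alone and 100% = reference antagonist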
CHO parental Ca: counter-screen for OX1R antagonists: effect in parental CHO cells; parental CHO-K1, ATP-induced calcium, Fluo-8 fluorescence; inhibition, % at 5.6 µM; 0.63% of 330,000 active; AID 463079;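 active means inhibition above that plate's mean sample inhibition plus 3 SD, cut at about 26% in these data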;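 further: 0% = ATP-challenged DMSO wells and 100% = DMSO wells without ATP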
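Assay system: untransfected parental CHO cell line. Also added: ATP agonist challenge. Dosing: one dose, 5.6 µM nominal. Measured by: Fluo-8 fluorescence. Read-out: % inhibition. Benchmarks: ATP wells versus no-ATP DMSO wells. Repeats: no replicates.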
TAAR1 ag confirm: human TAAR1 agonism, confirmed. shares compounds with TAAR1 agonist. CHO RD-HGA16 TAAR1, Fluo-8 calcium fluorescence; scaled: DMSO 0%, maximal phenethylamine 100%. activation, % at 3 µM. 82% of 2,400 active. AID 651783;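 active means activation above a cutoff set at the run's mean compound activation plus 3 SD, cut at about 39% in these data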
Ga16 ag counter: counter-screen for TAAR1 agonists: nonselective agonists in parental cells; shares compounds with TAAR1 agonist; CHO-Ga16 parental, Fluo-8 calcium fluorescence; normalized to maximal ATP response, DMSO zero; activation, % at 3 µM; 50% of 2,400 active;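 active means activation above the run cutoff, the mean activation over all tested wells plus 3 SD, cut at about 12% in these data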;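 further: 0% = DMSO wells and 100% = maximal ATP response on the peak over basal ratio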
TAAR1 desensitize: TAAR1 response desensitization, agonist counter-screen; CHO RD-HGA16 hTAAR1, Fluo-8 calcium, beta-PEA response inhibition; shares compounds with TAAR1 agonist; inhibition, % at 3 µM; 46% of 2,400 active;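 active means inhibition above the run cutoff, the mean inhibition of all test compounds plus 3 SD, cut at about 49% in these data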;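 further: beta-PEA stimulus applied at its EC80; loss of beta-PEA calcium signal after compound pretreatment read as receptor desensitization; 0% = DMSO with beta-PEA at EC80 and 100% = DMSO alone without agonist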
Ga16 antag count: nonselective Ga16 antagonist in TAAR1 agonist counter-screen; shares compounds with TAAR1 agonist; CHO-Ga16 ATP-induced calcium, Fluo-8 fluorescence; inhibition, % at 3 µM; 39% of 2,400 active;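 active means inhibition above the plate's mean compound inhibition plus 3 SD, computed per plate, cut at about 22% in these data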;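 further: 0% = EC80 ATP with DMSO and 100% = DMSO wells without ATP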
The depositor's hits bear a star; · = not tested or not shown.

SMILES	TAAR1 agonist	TAAR1 antag	OX1R antag-1	GalR3 antagonist	OX1R antag-2	CHO parental Ca	TAAR1 ag confirm	Ga16 ag counter	TAAR1 desensitize	Ga16 antag count
CSc1ncnc2c1ncn2CCCN1CCN(c2ncccn2)CC1	3.1	-8.5	·	-7.2	·	·	·	·	·	·
C=CCN=C1NC(c2ccccc2)C(C(=O)OC)=C(C)N1Cc1cccc(C(F)(F)F)c1 (configuration not stated)	116.4*	87.3*	·	-8.2	·	·	92.0*	61.2*	80.9*	67.2*
O=C(Nc1nc2c(Cl)ccc(Cl)c2s1)c1ccco1	113.9*	70.0*	-1.2	·	3.0	8.0	107.2*	88.7*	92.0*	61.8*
CC(=O)O[C@@H]1C=C[C@@H](C#Cc2ccc(C(C)(C)C)cc2)O[C@@H]1COC(=O)NC(C)C	-1.9	-4.4	·	-5.5	·	·	·	·	·	·
CCOC(=O)C1=CCN(S(=O)(=O)c2ccccc2[N+](=O)[O-])C1c1ccc(C)cc1 (configuration not stated)	5.3	-3.0	·	-7.6	·	·	·	·	·	·
CC1(C)C[C@H](O)[C@]2(CO)[C@H](O)C[C@]3(C)C(=CCC4[C@@]5(C)CC[C@H](O)C(C)(C)C5CC[C@]43C)[C@@H]2C1 (some centres not stated)	51.2*	36.0	16.9	-7.2	24.3	-5.7	32.5	7.9	32.1	20.7
CC(C)(C)OC(=O)[C@H](Cc1ccccc1)NC(=O)c1nc[nH]c1C(=O)N1CCN(C(=O)OC(C)(C)C)CC1	14.4	26.8	-25.6	-1.0	8.6	-19.7	·	·	·	·
O=C(Nc1cccc(C(=O)Nc2ccc(Cl)cn2)c1)c1ccccc1	86.8*	85.7*	-24.1	-1.7	-2.2	0.4	2.9	6.5	26.2	16.9
Cc1c(C(=O)NC(C)c2ccccn2)oc2c(Cl)cccc12 (configuration not stated)	-2.0	-11.4	·	-3.2	·	·	·	·	·	·
CC(CN1CCCCC1)OC(=O)COc1ccc(Br)cc1 (configuration not stated)	3.0	-15.5	-8.0	-5.3	8.8	-15.1	·	·	·	·
O=C1CC(NCCc2ccccc2)C(=O)N1CCc1ccccc1 (configuration not stated)	61.4*	10.3	-21.7	0.1	10.6	-14.9	63.1*	2.5	11.3	14.1
CCN1C(N(C)CCc2cccs2)=N[C@@H](c2ccccc2)C(C(=O)OC)=C1C	68.1*	17.7	-22.1	-7.9	13.3	-14.7	73.9*	6.2	34.8	1.4
CC(C)(C)C1(O)CC(C(F)(F)F)=NN1C(=O)CCc1ccccc1 (configuration not stated)	11.4	-2.7	-33.4	-2.9	7.3	-20.2	·	·	·	·
O=C1OCC/C1=C1/NCCNC1=O	0.5	-3.0	·	-4.5	·	·	·	·	·	·
CCOc1ccc(NS(=O)(=O)c2ccc(C(=O)N3CC(C)OC(C)C3)cc2)cc1 (configuration not stated)	129.8*	78.7*	73.1*	-7.4	0.3	41.7*	119.4*	91.4*	79.3*	40.2*
Cc1ccccc1OCCC(=O)Nc1cc(S(=O)(=O)N2CCCCC2)ccc1N1CCN(C)CC1	89.6*	49.3*	·	-7.1	·	·	105.4*	73.4*	78.4*	58.8*
O=C1COc2ccccc2C(c2nc3ccccc3[nH]2)N1C1CC1 (configuration not stated)	1.6	-2.9	·	-6.4	·	·	·	·	·	·
COC(=O)c1cc2c(c3c4cc(F)ccc4n(S(=O)(=O)c4ccccc4)c13)C(=O)N(Cc1ccc(C(F)(F)F)cc1)C2	-0.7	-41.5	·	-5.3	·	·	·	·	·	·
NC(Cc1ccccc1)c1csc(Nc2ccc(C(=O)NCCO)cc2)n1 (configuration not stated)	44.9*	23.1	·	-6.3	·	·	76.4*	1.6	57.7*	9.8
CCN1C(=O)[C@H]2[C@@H](c3ccc(-c4ccc(F)cc4)cc3)N[C@@](CC(C)C)(C(=O)OC)[C@H]2C1=O	2.5	0.5	-24.3	0.6	18.0	-15.8	·	·	·	·
CCNc1ccc2noc3c2c1C(=O)c1ccccc1-3	318.5*	89.5*	103.1*	-16.7	122.9*	42.2*	113.8*	127.2*	65.8*	65.7*
